Values after ≈ are worked out from the molar mass of the structure shown. Active and inactive are the calls of the source. No cut-off for these calls is given here.
Key:
Plasmodium falciparum [1] = experiment: Antimicrobial activity against Plasmodium falciparum D6 by microdilution method; format: functional, organism-based
Plasmodium falciparum [2] = experiment: Antimicrobial activity against Plasmodium falciparum TM91C235 by microdilution method; format: functional, organism-based
Plasmodium falciparum [3] = experiment: Antimicrobial activity against Plasmodium falciparum W2 by microdilution method; format: functional, organism-based
Plasmodium berghei [4] = experiment: Antiplasmodial activity against Plasmodium berghei sporozoites infected in orally dosed mouse administered for three consecutive days one day before infection; format: functional; conditions: po, 24 h, read-out: MED
Summary of the method: (§1)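 Mice were inoculated with P. berghei sporozoites. For oral dosing, compounds were ground and suspended in hydroxyethylcellulose plus Tween 80; for sc dosing, they were suspended in peanut oil. Doses were given once daily on three consecutive days: the day before, 4 h before, and the day after inoculation. Several dose levels were used, up to 320 mg/kg/day. Cure was scored.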

[5] = Toxicity in Plasmodium berghei sporozoites infected orally dosed mouse administered for three consecutive days one day before infection; format: organism-based; conditions: in vivo, po
Summary of the method: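 Mice received P. berghei sporozoites. Each compound was ground and suspended in hydroxyethylcellulose plus Tween 80, then given orally at several dose levels up to 320 mg/kg/day. Dosing was once daily for three consecutive days: the day before, 4 h before, and the day after sporozoite inoculation.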

Mus musculus = organism: Mus musculus; experiment: Metabolic stability in mouse liver microsome by LC-MS/MS method; conditions: liver microsomes
Homo sapiens = organism: Homo sapiens; experiment: Metabolic stability in human liver microsome by LC-MS/MS method; conditions: liver microsomes
Plasmodium cynomolgi [6] = experiment: Antiplasmodial activity against Plasmodium cynomolgi sporozoites infected in Rhesus monkey assessed as duration for detection of parasites in blood at 0.316 mg/kg/day, po administered for three consecutive days before infection (reference value: 8 days); format: functional
Plasmodium cynomolgi [7] = experiment: Antiplasmodial activity against Plasmodium cynomolgi sporozoites infected in Rhesus monkey assessed as delay in detection of parasites in blood at 0.316 mg/kg/day, po administered for three consecutive days before infection; format: functional
Plasmodium cynomolgi [8] = experiment: Antiplasmodial activity against Plasmodium cynomolgi sporozoites infected in Rhesus monkey assessed as relapse time at 10 mg/kg/day, po administered for 7 consecutive days
Plasmodium cynomolgi [9] = experiment: Antiplasmodial activity against Plasmodium cynomolgi sporozoites infected in Rhesus monkey assessed as delay in detection of parasites in blood at 1.78 mg/kg/day, po administered for three consecutive days before infection; format: functional
Plasmodium cynomolgi [10] = experiment: Antiplasmodial activity against Plasmodium cynomolgi sporozoites infected in Rhesus monkey assessed as duration for detection of parasites in blood at 1.78 mg/kg/day, po administered for three consecutive days before infection (reference value: 8 days); format: functional
Plasmodium berghei [11] = experiment: Antiplasmodial activity against Plasmodium berghei sporozoites infected in orally dosed mouse assessed as cure from infection 160 mg/kg/day, po administered for three consecutive days before infection measured after at day 31; format: functional, organism-based; summary of the method: as §1
Plasmodium cynomolgi [12] = experiment: Antiplasmodial activity against Plasmodium cynomolgi sporozoites infected in Rhesus monkey assessed as delay in detection of parasites in blood at 30 mg/kg/day, im administered for three consecutive days before infection; format: functional; conditions: route intramuscular
Plasmodium cynomolgi [13] = experiment: Antiplasmodial activity against Plasmodium cynomolgi sporozoites infected in Rhesus monkey assessed as delay in detection of parasites in blood at 50 mg/kg/day, po administered for three consecutive days before infection; format: functional
Plasmodium cynomolgi [14] = experiment: Antiplasmodial activity against Plasmodium cynomolgi sporozoites infected in Rhesus monkey assessed as duration for detection of parasites in blood at 30 mg/kg/day, im administered for three consecutive days before infection (reference value: 8 days); format: functional; conditions: route intramuscular
Plasmodium cynomolgi [15] = experiment: Antiplasmodial activity against Plasmodium cynomolgi sporozoites infected in Rhesus monkey assessed as duration for detection of parasites in blood at 50 mg/kg/day, po administered for three consecutive days before infection (reference value: 8 days); format: functional
[16] = Plasmodium falciparum, D6, read-out: IC50
[17] = Plasmodium falciparum, TM91C235, read-out: IC50
[18] = Plasmodium falciparum, W2, read-out: IC50

SMILES	IC50 (Plasmodium falciparum [1]) [µg/mL]	IC50 (Plasmodium falciparum [1]; [16]) [µg/mL]	IC50 (Plasmodium falciparum [2]) [µg/mL]	IC50 (Plasmodium falciparum [2]; [17]) [µg/mL]	IC50 (Plasmodium falciparum [3]) [µg/mL]	IC50 (Plasmodium falciparum [3]; [18]) [µg/mL]	minimal effective dose (Plasmodium berghei [4]) [mg/kg/day]	MTD at 3 days [5] [mg/kg/day]	half-life (Mus musculus) [h]	half-life (Homo sapiens) [h]	Time (Plasmodium cynomolgi [6]) [days]	Time (Plasmodium cynomolgi [7]) [days]	Time (Plasmodium cynomolgi [8]) [days]	Time (Plasmodium cynomolgi [9]) [days]	Time (Plasmodium cynomolgi [10]) [days]	Activity (Plasmodium berghei [11])	Time (Plasmodium cynomolgi [12]) [days]	Time (Plasmodium cynomolgi [13]) [days]	Time (Plasmodium cynomolgi [14]) [days]	Time (Plasmodium cynomolgi [15]) [days]
CC(C)N1C(=O)C(=O)N=C1/N=C(\Nc1ccccc1)Nc1ccc(Cl)c(Cl)c1	2.16 (≈ 5.16 µM)	2.16 (≈ 5.16 µM)	2.6 (≈ 6.22 µM)	2.6 (≈ 6.22 µM)	0.88 (≈ 2.1 µM)	0.88 (≈ 2.1 µM)	> 160	≥ 160	> 1	> 1	–	–	–	–	–	–	–	–	–	–
CC(C)N1C(=O)C(=O)N=C1/N=C(\NCCN(C)C)Nc1ccc(Cl)c(Cl)c1	–	> 5	–	> 5	–	> 5	> 160	≥ 160	> 1	> 1	–	–	–	–	–	–	–	–	–	–
COc1cc(C)c2c(Oc3cccc(C(F)(F)F)c3)c(OC)cc(NC(C)CCCN)c2n1 (stereo unspecified) [TAFENOQUINE]	–	–	–	–	–	–	–	–	–	–	10	2	–	–	–	–	–	–	–	–
CCN(CC)CCCC(C)Nc1ccnc2cc(Cl)ccc12 (stereo unspecified) [CHLOROQUINE]	–	–	–	–	–	–	–	–	–	–	–	–	11	–	–	–	–	–	–	–
CC(C)N1C(=O)C(=O)N=C1/N=C(\NCCN1CCCC1)Nc1ccc(Cl)c(Cl)c1	–	> 5	–	> 5	1.32 (≈ 3 µM)	1.32 (≈ 3 µM)	> 160	≥ 160	0.886	> 1	–	–	–	–	–	–	–	–	–	–
CC(C)N1C(=O)C(=O)N=C1/N=C(/Nc1ccc(Cl)c(Cl)c1)NC1C2CC3CC(C2)CC1C3 (stereo unspecified)	0.81 (≈ 1.7 µM)	0.81 (≈ 1.7 µM)	2.07 (≈ 4.35 µM)	2.07 (≈ 4.35 µM)	2.68 (≈ 5.63 µM)	2.68 (≈ 5.63 µM)	> 320	≥ 320	0.124	0.093	–	–	–	–	–	–	–	–	–	–
COc1cc(NC(C)CCCN)c2ncccc2c1 (stereo unspecified) [PRIMAQUINE]	–	–	–	–	–	–	–	–	–	–	–	–	–	5	13	–	–	–	–	–
CC(C)N1C(=O)C(=O)N=C1/N=C(\NCCCN(C)C)Nc1ccc(Cl)c(Cl)c1	–	> 5	–	> 5	–	> 5	> 160	≥ 160	> 1	> 1	–	–	–	–	–	–	–	–	–	–
CCN/C(=N\C1=NC(=O)C(=O)N1C(C)C)Nc1ccc(Cl)c(Cl)c1	–	> 5	–	> 5	1.67 (≈ 4.51 µM)	1.67 (≈ 4.51 µM)	> 160	≥ 160	> 1	> 1	–	–	–	–	–	–	–	–	–	–
CCON/C(=N\C1=NC(=O)C(=O)N1C(C)C)Nc1ccc(Cl)c(Cl)c1	–	> 5	–	> 5	–	> 5	160	< 40	> 1	> 1	–	–	–	–	–	Active	–	–	–	–
CCN(CC)CCN/C(=N\C1=NC(=O)C(=O)N1C(C)C)Nc1ccc(Cl)c(Cl)c1	–	> 5	–	> 5	–	> 5	> 160	≥ 160	0.294	0.525	–	–	–	–	–	–	–	–	–	–
CC(C)N1C(=O)C(=O)N=C1/N=C(/Nc1ccc(Cl)c(Cl)c1)NC(C)(C)C	0.72 (≈ 1.81 µM)	0.72 (≈ 1.81 µM)	1.36 (≈ 3.41 µM)	1.36 (≈ 3.41 µM)	1.15 (≈ 2.89 µM)	1.15 (≈ 2.89 µM)	> 320	≥ 320	> 1	> 1	–	–	–	–	–	–	–	–	–	–
CC(C)N1C(=O)C(=O)N=C1/N=C(\NCCCCCCNC(=O)OC(C)(C)C)Nc1ccc(Cl)c(Cl)c1	–	> 5	–	> 5	1.46 (≈ 2.7 µM)	1.46 (≈ 2.7 µM)	> 160	≥ 160	0.182	0.208	–	–	–	–	–	–	–	–	–	–
CCCCCCN/C(=N\C1=NC(=O)C(=O)N1C(C)C)Nc1ccc(Cl)c(Cl)c1	1.35 (≈ 3.17 µM)	1.35 (≈ 3.17 µM)	2.8 (≈ 6.57 µM)	2.8 (≈ 6.57 µM)	2.62 (≈ 6.15 µM)	2.62 (≈ 6.15 µM)	> 160	≥ 160	0.131	–	–	–	–	–	–	–	–	–	–	–
CC(C)N1C(=O)C(=O)N=C1/N=C(\NCCCCN1CCCC1)Nc1ccc(Cl)c(Cl)c1	1.55 (≈ 3.32 µM)	1.55 (≈ 3.32 µM)	–	> 5	2.3 (≈ 4.92 µM)	2.3 (≈ 4.92 µM)	> 160	≥ 160	> 1	> 1	–	–	–	–	–	–	–	–	–	–
C=CCON/C(=N\C1=NC(=O)C(=O)N1C(C)C)Nc1ccc(Cl)c(Cl)c1	8.5 (≈ 21.3 µM)	8.5 (≈ 21.3 µM)	–	> 15	6.7 (≈ 16.8 µM)	6.7 (≈ 16.8 µM)	160	120	> 1	> 1	–	–	–	–	–	Active	–	–	–	–
CC(C)N1C(=O)C(=O)N=C1/N=C(\NCc1ccccc1)Nc1ccc(Cl)c(Cl)c1	2.36 (≈ 5.46 µM)	2.36 (≈ 5.46 µM)	–	> 5	1.3 (≈ 3.01 µM)	1.3 (≈ 3.01 µM)	> 320	≥ 320	> 1	> 1	–	–	–	–	–	–	–	–	–	–
CC(C)N/C(=N\C1=NC(=O)C(=O)N1C(C)C)Nc1ccc(Cl)c(Cl)c1	–	> 6	–	–	–	> 6	160	≥ 160	> 1	> 1	–	–	–	–	–	Active	54	3	62	11
CC(C)N1C(=O)C(=O)N=C1/N=C(\NOC(C)(C)C)Nc1ccc(Cl)c(Cl)c1	2.75 (≈ 6.64 µM)	2.75 (≈ 6.64 µM)	3.36 (≈ 8.11 µM)	3.36 (≈ 8.11 µM)	1.14 (≈ 2.75 µM)	1.14 (≈ 2.75 µM)	> 160	≥ 160	> 1	> 1	–	–	–	–	–	–	–	–	–	–
CC(C)N1C(=O)C(=O)N=C1/N=C(\NCC(C)(C)C)Nc1ccc(Cl)c(Cl)c1	1.1 (≈ 2.67 µM)	1.1 (≈ 2.67 µM)	0.95 (≈ 2.3 µM)	0.95 (≈ 2.3 µM)	0.37 (≈ 0.897 µM)	0.37 (≈ 0.897 µM)	160	≥ 320	> 1	> 1	–	–	–	–	–	Active	–	–	–	–
CON/C(=N\C1=NC(=O)C(=O)N1C(C)C)Nc1ccc(Cl)c(Cl)c1	–	> 5	–	> 5	–	> 5	≥ 40	< 40	> 1	> 1	–	–	–	–	–	Active	–	–	–	–
CN/C(=N\C1=NC(=O)C(=O)N1C(C)C)Nc1ccc(Cl)c(Cl)c1	–	> 5	–	> 5	–	> 5	> 320	≥ 320	> 1	> 1	–	–	–	–	–	–	–	–	–	–
CC(C)N1C(=O)C(=O)N=C1/N=C(\NOCc1ccccc1)Nc1ccc(Cl)c(Cl)c1	–	> 5	–	> 5	–	> 5	> 160	≥ 160	0.214	> 1	–	–	–	–	–	–	19	–	27	–
